Active and inactive are the calls of the source. The calls are words filed in the database; no cut-off is given here.
What was measured:
Mus musculus [1] = species: Mus musculus; assay: Compound total dose to termination (day 25/65) in mid dose 2; assay type: functional
Outline: (§1)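 Male B6D2F1 mice given daily oral gavage in corn oil; dosages increased during the study (day 30 or day 51 depending on compound). Cumulative dose in mg/kg administered up to termination (day 65, or day 25 for TTNPB 0.01/0.05 mg/kg/day groups).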

Mus musculus [2] = species: Mus musculus; assay: Skin scaling in mice at mid dose 2 with Hypervitaminosis; 0/16; assay type: functional, organism-based
Outline: (§2)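 Male B6D2F1 mice were dosed daily by gavage in corn oil and observed for skin scaling of the ears, mouth, nose, eyelids, feet, tail or ventral body. Results are given as affected animals over animals in the group, with the day of first observation.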

Mus musculus [3] = species: Mus musculus; assay: Effect of compound on serum triglycerides levels in mice at low dose on day 8; assay type: functional
Outline: (§3)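 Male B6D2F1 mice were gavaged daily with compound in corn oil at low, mid 1, mid 2 or high dose. Serum triglycerides and circulating white blood cells were measured on the stated day (8, 29, 36, 65). Values are group mean ± SD expressed as % relative to corn-oil vehicle, with significance at p ≤ 0.05.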

Mus musculus [4] = species: Mus musculus; assay: Avoiding pressure on limbs in mice at low dose with Hypervitaminosis; 0/16; assay type: functional, organism-based; conditions: Limb
Mus musculus [5] = species: Mus musculus; assay: Avoiding pressure on limbs in mice at mid dose 2 with Hypervitaminosis; 0/16; assay type: functional, organism-based; conditions: Limb
Mus musculus [6] = species: Mus musculus; assay: Effect of compound on serum Alkaline phosphatase levels in mice at mid dose 1 on day 65; assay type: functional
Outline: (§4)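 Male B6D2F1 mice dosed daily by oral gavage in corn oil at low, mid 1, mid 2 or high dose. Blood sampled on set days (8, 29, 36, 65) for clinical chemistry, serum alkaline phosphatase and triglycerides. Group mean ± SD reported as % relative to vehicle 1; significance p < 0.05 versus corn oil vehicle.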

Mus musculus [7] = species: Mus musculus; assay: Effect of compound on serum triglycerides levels in mice at mid dose 1 on day 8; assay type: functional; outline: as §3
Mus musculus [8] = species: Mus musculus; assay: Enlarged lymph in gross pathological observations in mice with hypervitaminosis A in mice at high dose with gross observations/total number of mice in group; 1/16; assay type: functional, organism-based
Mus musculus [9] = species: Mus musculus; assay: Fracture incidence in mouse at mid dose 1; 0/8
Mus musculus [10] = species: Mus musculus; assay: Effect of compound on serum triglycerides levels in mice at mid dose 1 on day 36; assay type: functional; outline: as §3
Mus musculus [11] = species: Mus musculus; assay: Effect of compound on Spleen to body weight ratios in mice at low dose on day 65; assay type: functional
Outline: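 Male B6D2F1 mice dosed daily by gavage with compound in corn oil; vehicle 1 (corn oil) controls run to termination on day 65. Low, mid 1, mid 2 and high dose groups, with dosage increases partway through the study. Organ-to-body weight ratios (×1000) taken at necropsy on day 65, reported as mean ± SD for 4 to 8 animals and as % difference from vehicle.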

Mus musculus [12] = species: Mus musculus; assay: Compound total dose to termination (day 25/65) in high dose; assay type: functional; outline: as §1
Mus musculus [13] = species: Mus musculus; assay: Effect of compound on serum triglycerides levels in mice at low dose on day 36; assay type: functional; outline: as §4
Mus musculus [14] = species: Mus musculus; assay: Effect of compound on serum Alkaline phosphatase levels in mice at low dose on day 29; assay type: functional; outline: as §4
Mus musculus [15] = species: Mus musculus; assay: Effect of compound on serum Alkaline phosphatase levels in mice at high dose on day 65; assay type: functional; outline: as §4
Mus musculus [16] = species: Mus musculus; assay: Enlarged lymph in gross pathological observations in mice with hypervitaminosis A at low dose with gross observations/total number of mice in group; 1/16; assay type: functional, organism-based
Mus musculus [17] = species: Mus musculus; assay: Compound total dose to termination (day 25/65) in low dose; assay type: functional; outline: as §1
Mus musculus [18] = species: Mus musculus; assay: Effect of compound on white blood cells levels in mice at mid dose 2 on day 65; assay type: functional; outline: as §3
Mus musculus [19] = species: Mus musculus; assay: Skin scaling in mice at low dose with Hypervitaminosis; 0/16; assay type: functional, organism-based; outline: as §2
Mus musculus [20] = species: Mus musculus; assay: Fracture incidence in mouse at mid dose 2; 4/8
Mus musculus [21] = species: Mus musculus; assay: Effect of compound on thymus to body weight ratios in mice at high dose on day 65; assay type: functional
Outline: (§5)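 Male B6D2F1 mice were dosed daily by gavage in corn oil, with TTNPB given at 0.1–0.8 or 0.01/0.05 mg/kg/day. Thymus-to-body weight ratio (×1000) was taken at necropsy on day 65 against vehicle 1, or on day 25 for the 0.01/0.05 groups against vehicle 2. Mean ± SD of 4–8 animals, reported as % difference from vehicle.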

Mus musculus [22] = species: Mus musculus; assay: Enlarged spleen in Gross pathological observations in mice with hypervitaminosis A at low dose with gross observations/total number of mice in group; 0/16; assay type: functional, organism-based
Mus musculus [23] = species: Mus musculus; assay: Effect of compound on serum triglycerides levels in mice at mid dose 2 on day 29; assay type: functional; outline: as §3
[24] = Mortality rate in mice in high dose; assay type: ADME; conditions: mouse, in vivo
Outline: (§6)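 Male B6D2F1 mice given compound daily by gavage in corn oil at the stated dose levels, with corn oil vehicle controls. Deaths counted as animals found dead or sacrificed moribund, with day(s) of death recorded. Heteroarotinoid groups ran to day 65 and low-dose reference groups to day 25.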

Mus musculus [25] = species: Mus musculus; assay: Enlarged lymph in gross pathological observations in mice with hypervitaminosis A at mid dose 1 with gross observations/total number of mice in group; 6/16; assay type: functional, organism-based
Mus musculus [26] = species: Mus musculus; assay: Fracture incidence in mouse at mid dose 1; 5/8
Mus musculus [27] = species: Mus musculus; assay: Enlarged lymph in gross pathological observations in mice with hypervitaminosis A at mid dose 2 with gross observations/total number of mice in group; 8/16; assay type: functional, organism-based
[28] = Mortality rate in mice in mid dose 2; assay type: ADME; conditions: mouse, in vivo; outline: as §6
Mus musculus [29] = species: Mus musculus; assay: Enlarged spleen in Gross pathological observations in mice with hypervitaminosis A at mid dose 2 with gross observations/total number of mice in group; 6/16
[30] = Mortality rate in mice in mid dose 1; assay type: ADME; conditions: mouse, in vivo; outline: as §6
Mus musculus [31] = species: Mus musculus; assay: Enlarged lymph in gross pathological observations in mice with hypervitaminosis A in mice at high dose with gross observations/total number of mice in group; 8/16; assay type: functional, organism-based
Mus musculus [32] = species: Mus musculus; assay: Effect of compound on thymus to body weight ratios in mice at high dose on day 65; all the animals died by day 65; assay type: functional, organism-based; outline: as §5
Mus musculus [33] = species: Mus musculus; assay: Effect of compound on serum Alkaline phosphatase levels in mice at mid dose 2 on day 36; assay type: functional; outline: as §4
Mus musculus [34] = species: Mus musculus; assay: Alopecia in mice observed at mid dose 1 with Hypervitaminosis; 1/16; assay type: functional, organism-based
Mus musculus [35] = species: Mus musculus; assay: Average number of fractures per mouse at lmid dose 1
Mus musculus [36] = species: Mus musculus; assay: Skin scaling in mice at high dose with Hypervitaminosis; 0/16; assay type: functional, organism-based
Mus musculus [37] = assay: Effect of compound on Spleen to body weight ratios in mice at 0.01 mg/kg/day dose; all the animals died by day 65; assay type: functional, organism-based
Mus musculus [38] = assay: Average number of fractures per mouse at 0.05 mg/kg/day
Mus musculus [39] = assay: Effect of compound on adrenal to body weight ratios in mice at 0.2 mg/kg/day dose; all the animals died by day 65; assay type: functional, organism-based
Mus musculus [40] = assay: Average number of fractures per mouse at 0.8 mg/kg/day
Mus musculus [41] = assay: Fracture incidents in mouse at 0.1 mg/kg/day
Mus musculus [42] = assay: Skin scaling at 0.2 mg/kg/day in mice with hypervitaminosis; 14/16; assay type: functional, organism-based
Mus musculus [43] = assay: Skin scaling at 0.4 mg/kg/day in mice with hypervitaminosis; 15/16; assay type: functional, organism-based

Row | SMILES | Total dose (Mus musculus [1]) [mg/kg] | Activity (Mus musculus [2]) | Activity (Mus musculus [3]) | Activity (Mus musculus [4]) | Activity (Mus musculus [5]) | Activity (Mus musculus [6]) | Activity (Mus musculus [7]) | Activity (Mus musculus [8]) | Activity (Mus musculus [9]) | Activity (Mus musculus [10]) | Activity (Mus musculus [11]) | Total dose (Mus musculus [12]) [mg/kg] | Activity (Mus musculus [13]) | Activity (Mus musculus [14]) | Activity (Mus musculus [15]) | Activity (Mus musculus [16]) | Total dose (Mus musculus [17]) [mg/kg] | Activity (Mus musculus [18]) | Activity (Mus musculus [19]) | Activity (Mus musculus [21]) | also measured
1 | CC(/C=C/C=C(\C)c1ccc2c(c1)C(C)(C)CCO2)=C\C(=O)O | 828.4 | inactive | 96.8 | inactive | inactive | 127.1 | 97.2 | inactive | inactive | 202.8 | 2.3 | 3106.5 | 187.1 | 96.8 | 156.8 | inactive | 207.1 | 4.51 | inactive | 1.3 | Activity (Mus musculus [20]): Weak activity; Activity (Mus musculus [22]): inactive; Activity (Mus musculus [23]): 159.3
2 | C/C(=C\c1ccc(C(=O)O)cc1)c1ccc2c(c1)C(C)(C)CCO2 | – | – | – | – | – | 123.1 | – | – | – | – | 3.6 | – | – | – | – | – | – | 6.55 | – | – | Mortality [24]: 8 day of death; Activity (Mus musculus [25]): Weak activity; Activity (Mus musculus [26]): Weak activity; Activity (Mus musculus [27]): Weak activity; Mortality [28]: 4 day of death; Activity (Mus musculus [29]): Weak activity; Mortality [30]: 0 day of death; Activity (Mus musculus [31]): Weak activity; Activity (Mus musculus [32]): Toxic; Activity (Mus musculus [33]): 93.3
3 | CC(/C=C/C=C(\C)c1ccc2c(c1)C(C)(C)CCS2)=C\C(=O)O | 828.4 | inactive | 97.5 | inactive | inactive | – | 97.6 | inactive | inactive | 212.7 | – | 3106.5 | 194.9 | 94.9 | 159 | inactive | 207.1 | – | inactive | 1.5 | Mortality [24]: 0 day of death; Activity (Mus musculus [34]): inactive; Mortality [28]: 0 day of death; Activity (Mus musculus [35]): 0; Mortality [30]: 1 day of death; Activity (Mus musculus [36]): inactive; Activity (Mus musculus [22]): inactive; Activity (Mus musculus [23]): 153.4; Activity (Mus musculus [33]): 75.6
4 | C/C(=C\c1ccc(C(=O)O)cc1)c1ccc2c(c1)C(C)(C)CCC2(C)C | – | – | – | – | – | – | – | – | – | – | – | – | – | – | – | – | – | – | – | – | Activity (Mus musculus [37]): Toxic; Activity (Mus musculus [38]): 3.3; Activity (Mus musculus [39]): Toxic; Activity (Mus musculus [40]): 0; Activity (Mus musculus [41]): 5.7; Activity (Mus musculus [42]): Active; Activity (Mus musculus [43]): Active

From ChEMBL document CHEMBL1130202, “Biologically active heteroarotinoids exhibiting anticancer activity and decreased toxicity” (J Med Chem, 1997)
